ChEMBL document CHEMBL1152611, “Indene-based frameworks targeting the 5-HT6 serotonin receptor: ring constraint in indenylsulfonamides using cyclic amines and structurally abbreviated counterparts” (Bioorg Med Chem, 2009)

Assays:
[1] = target: T1, 5-hydroxytryptamine receptor 6 (Homo sapiens, UniProt P50406); experiment: Displacement of [3H]LSD from human 5HT6 receptor expressed in HEK293 cells at 100 nM; format: cell-based
[2] = target: T1, 5-hydroxytryptamine receptor 6; experiment: Displacement of [3H]LSD from human 5HT6 receptor expressed in HEK293 cells; format: cell-based
In short: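 Commercial HEK-293 membranes with human 5-HT6 diluted 1:40 in 50 mM Tris-HCl, 10 mM MgCl2, 0.5 mM EDTA, pH 7.4. Incubated with 2.7 nM [3H]-LSD and 22.9 µg protein for 60 min at 37 °C, then filtered on PEI-treated glass fibre. Nonspecific binding defined with 100 µM serotonin. Triplicate points; IC50 from a regression line, converted to Ki by Cheng-Prusoff.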

[3] = target: T2, 5-hydroxytryptamine receptor 1A (Homo sapiens, UniProt P08908); experiment: Inhibition of human 5HT1A receptor
T2 sequence (P08908 whole entry): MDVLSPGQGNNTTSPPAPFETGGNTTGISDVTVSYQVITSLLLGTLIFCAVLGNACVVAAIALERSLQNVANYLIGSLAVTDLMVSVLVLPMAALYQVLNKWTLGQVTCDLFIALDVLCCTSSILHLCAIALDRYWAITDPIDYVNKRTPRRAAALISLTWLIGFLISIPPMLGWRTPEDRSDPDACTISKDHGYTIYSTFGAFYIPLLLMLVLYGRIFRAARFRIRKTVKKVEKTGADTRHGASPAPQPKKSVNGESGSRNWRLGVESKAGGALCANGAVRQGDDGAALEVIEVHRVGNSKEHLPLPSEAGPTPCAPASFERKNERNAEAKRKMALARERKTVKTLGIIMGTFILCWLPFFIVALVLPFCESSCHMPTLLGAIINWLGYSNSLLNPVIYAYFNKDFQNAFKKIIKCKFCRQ

[4] = target: T1, 5-hydroxytryptamine receptor 6; experiment: Antagonist activity at human 5HT6 receptor expressed in HEK293 cells assessed as inhibition of 5-HT-stimulated cAMP accumulation by HTRF assay relative to untreated control; format: functional, cell-based
In short: (§1)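 HEK-293F cells stably expressing human 5-HT6, serum-starved overnight, 20,000 cells/well in Ham's F12 with 1 mM IBMX and 20 µM pargyline. Compound or DMSO vehicle (final DMSO ≤2%) added for 30 min at 37 °C, with 5-HT present in antagonist mode. HTRF cAMP detection with cryptate and XL-665, 1 h at room temperature, read at 665/620 nm.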

[5] = target: T3, Alpha-2A adrenergic receptor (Homo sapiens, UniProt P08913); experiment: Inhibition of human alpha-2a adrenergic receptor
T3 sequence (P08913 whole entry): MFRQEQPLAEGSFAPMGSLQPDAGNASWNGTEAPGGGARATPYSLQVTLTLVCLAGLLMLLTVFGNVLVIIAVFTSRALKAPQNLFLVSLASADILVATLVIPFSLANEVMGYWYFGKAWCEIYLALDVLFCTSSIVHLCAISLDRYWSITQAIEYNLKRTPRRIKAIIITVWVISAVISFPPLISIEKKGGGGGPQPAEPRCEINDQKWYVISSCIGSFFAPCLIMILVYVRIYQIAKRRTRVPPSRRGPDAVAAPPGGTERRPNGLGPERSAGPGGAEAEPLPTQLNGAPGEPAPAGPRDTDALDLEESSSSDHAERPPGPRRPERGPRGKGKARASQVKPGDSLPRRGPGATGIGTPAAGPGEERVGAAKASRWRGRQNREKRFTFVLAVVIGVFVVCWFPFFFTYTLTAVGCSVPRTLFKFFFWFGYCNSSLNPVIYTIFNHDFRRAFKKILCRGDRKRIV

[6] = target: T1, 5-hydroxytryptamine receptor 6; experiment: Binding affinity to 5HT6 receptor
[7] = target: T1, 5-hydroxytryptamine receptor 6; experiment: Agonist activity at 5HT6 receptor; format: functional
In short: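 HEK-293F cells stably expressing human 5-HT6, kept overnight in serum-free medium, then 20,000 cells/well in Ham's F12 with 1 mM IBMX and pargyline. Compound (DMSO at most 2% final) added for 30 min at 37 °C without 5-HT. cAMP measured by HTRF (cryptate plus XL-665), 1 h at room temperature, 665/620 nm ratio read.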

[8] = target: T1, 5-hydroxytryptamine receptor 6; experiment: Antagonist activity at 5HT6 receptor; format: functional
[9] = target: T4, 5-hydroxytryptamine receptor 2C (Homo sapiens, UniProt P28335); experiment: Inhibition of human 5HT2C receptor
T4 sequence (P28335 whole entry): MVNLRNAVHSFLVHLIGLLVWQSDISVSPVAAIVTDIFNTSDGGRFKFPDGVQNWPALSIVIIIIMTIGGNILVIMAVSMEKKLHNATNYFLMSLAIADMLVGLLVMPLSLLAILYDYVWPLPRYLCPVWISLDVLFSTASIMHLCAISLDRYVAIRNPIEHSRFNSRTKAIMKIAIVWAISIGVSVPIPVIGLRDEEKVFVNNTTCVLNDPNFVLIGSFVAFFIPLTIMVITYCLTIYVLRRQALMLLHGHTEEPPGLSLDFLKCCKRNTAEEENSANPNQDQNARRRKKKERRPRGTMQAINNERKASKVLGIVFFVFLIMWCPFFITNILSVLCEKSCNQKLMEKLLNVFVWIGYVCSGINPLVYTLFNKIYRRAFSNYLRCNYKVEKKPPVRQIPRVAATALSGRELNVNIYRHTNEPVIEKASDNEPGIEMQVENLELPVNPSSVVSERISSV

[10] = target: T5, Adrenergic receptor alpha-1 (Rattus norvegicus, UniProt P15823+P23944+P43140); experiment: Inhibition of rat alpha1 adrenergic receptor
T5 sequence (P15823 whole entry): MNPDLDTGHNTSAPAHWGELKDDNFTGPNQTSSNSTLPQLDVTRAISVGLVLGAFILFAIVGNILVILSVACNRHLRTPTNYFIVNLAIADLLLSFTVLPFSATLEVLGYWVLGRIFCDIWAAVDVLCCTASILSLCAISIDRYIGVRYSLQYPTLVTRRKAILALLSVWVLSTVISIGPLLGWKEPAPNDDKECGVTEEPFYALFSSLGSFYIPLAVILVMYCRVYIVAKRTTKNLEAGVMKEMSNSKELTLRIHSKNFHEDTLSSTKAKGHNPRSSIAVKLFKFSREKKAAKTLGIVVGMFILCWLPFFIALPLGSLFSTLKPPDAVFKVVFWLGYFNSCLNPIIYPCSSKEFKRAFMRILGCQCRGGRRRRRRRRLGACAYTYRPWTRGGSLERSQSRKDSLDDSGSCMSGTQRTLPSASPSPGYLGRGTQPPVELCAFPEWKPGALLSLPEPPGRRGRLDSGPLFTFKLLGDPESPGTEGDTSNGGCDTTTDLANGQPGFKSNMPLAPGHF
T5 sequence (P23944 whole entry): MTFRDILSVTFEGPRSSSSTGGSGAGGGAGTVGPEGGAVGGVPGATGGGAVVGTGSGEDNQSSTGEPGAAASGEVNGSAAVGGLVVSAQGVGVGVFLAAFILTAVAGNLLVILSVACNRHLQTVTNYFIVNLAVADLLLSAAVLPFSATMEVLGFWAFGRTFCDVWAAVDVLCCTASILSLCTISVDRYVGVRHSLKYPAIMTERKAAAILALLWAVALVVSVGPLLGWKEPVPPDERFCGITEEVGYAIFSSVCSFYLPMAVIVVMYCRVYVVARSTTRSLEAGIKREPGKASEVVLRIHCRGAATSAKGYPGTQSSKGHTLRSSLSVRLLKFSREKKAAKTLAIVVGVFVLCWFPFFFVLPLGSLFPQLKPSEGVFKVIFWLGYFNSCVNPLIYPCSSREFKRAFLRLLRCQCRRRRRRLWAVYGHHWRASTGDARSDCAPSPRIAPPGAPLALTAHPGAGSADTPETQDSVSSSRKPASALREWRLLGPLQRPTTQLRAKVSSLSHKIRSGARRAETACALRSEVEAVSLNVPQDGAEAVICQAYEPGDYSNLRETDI
T5 sequence (P43140 whole entry): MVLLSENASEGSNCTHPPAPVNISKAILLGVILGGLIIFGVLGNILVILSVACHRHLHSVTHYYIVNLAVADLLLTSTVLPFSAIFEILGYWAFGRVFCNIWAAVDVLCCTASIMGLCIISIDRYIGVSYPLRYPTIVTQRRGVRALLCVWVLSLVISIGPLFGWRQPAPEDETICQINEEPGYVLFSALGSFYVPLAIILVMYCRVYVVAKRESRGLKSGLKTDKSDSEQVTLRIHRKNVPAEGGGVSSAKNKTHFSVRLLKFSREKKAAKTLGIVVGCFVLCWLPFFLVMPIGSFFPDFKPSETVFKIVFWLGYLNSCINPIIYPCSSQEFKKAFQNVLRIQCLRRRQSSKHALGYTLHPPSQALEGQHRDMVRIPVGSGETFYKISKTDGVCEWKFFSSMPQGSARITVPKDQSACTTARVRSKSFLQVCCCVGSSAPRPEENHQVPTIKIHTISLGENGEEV

[11] = target: Sodium-dependent serotonin transporter (Homo sapiens, UniProt P31645); experiment: Inhibition of human SERT
[12] = target: T1, 5-hydroxytryptamine receptor 6; experiment: Agonist activity at human 5HT6 receptor expressed in HEK293 cells assessed as stimulation of cAMP accumulation by HTRF assay relative to control; format: functional, cell-based; in short: as §1
[13] = target: T1, 5-hydroxytryptamine receptor 6; experiment: Antagonist activity at human 5HT6 receptor expressed in HEK293 cells assessed as inhibition of 5-HT-stimulated cAMP accumulation by HTRF assay; format: functional, cell-based; in short: as §1

T1 sequence (P50406 whole entry): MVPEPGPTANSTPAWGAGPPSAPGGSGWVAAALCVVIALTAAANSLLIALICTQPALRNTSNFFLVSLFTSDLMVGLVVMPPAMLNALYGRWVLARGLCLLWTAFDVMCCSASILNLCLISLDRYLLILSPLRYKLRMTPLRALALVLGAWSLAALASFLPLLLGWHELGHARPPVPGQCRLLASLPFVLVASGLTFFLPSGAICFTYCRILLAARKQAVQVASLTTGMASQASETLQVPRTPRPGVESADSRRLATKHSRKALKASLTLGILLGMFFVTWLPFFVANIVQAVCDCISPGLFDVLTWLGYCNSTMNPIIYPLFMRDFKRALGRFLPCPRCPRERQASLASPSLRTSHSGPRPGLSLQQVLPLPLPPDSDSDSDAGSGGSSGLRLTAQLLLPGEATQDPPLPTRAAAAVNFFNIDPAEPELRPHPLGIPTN
Sequence of Sodium-dependent serotonin transporter (P31645 whole entry): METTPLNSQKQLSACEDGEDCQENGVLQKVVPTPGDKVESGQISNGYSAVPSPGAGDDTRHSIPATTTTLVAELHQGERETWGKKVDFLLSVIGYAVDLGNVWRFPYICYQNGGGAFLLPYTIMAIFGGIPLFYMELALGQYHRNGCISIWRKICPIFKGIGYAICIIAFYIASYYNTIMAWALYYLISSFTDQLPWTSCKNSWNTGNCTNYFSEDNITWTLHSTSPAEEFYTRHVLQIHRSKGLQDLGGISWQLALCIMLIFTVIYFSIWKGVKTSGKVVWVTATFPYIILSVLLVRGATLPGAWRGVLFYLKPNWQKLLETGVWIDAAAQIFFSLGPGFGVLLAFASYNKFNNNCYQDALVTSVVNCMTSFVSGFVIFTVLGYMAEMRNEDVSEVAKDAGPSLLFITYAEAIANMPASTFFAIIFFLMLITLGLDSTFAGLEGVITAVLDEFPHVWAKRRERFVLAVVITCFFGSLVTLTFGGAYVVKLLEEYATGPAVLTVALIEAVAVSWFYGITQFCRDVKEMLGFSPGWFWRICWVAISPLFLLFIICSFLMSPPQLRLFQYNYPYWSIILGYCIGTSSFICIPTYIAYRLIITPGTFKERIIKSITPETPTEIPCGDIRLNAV

| Compound | inhibition [1] [%] | Ki [2] [nM] | IC50 [3] [nM] | Imax [4] [%] | IC50 [5] [nM] | Ki [6] [nM] | IC50 [8] [nM] | further results |
| --- | --- | --- | --- | --- | --- | --- | --- | --- |
| CC1=C(C2CCCN(C)C2)c2cc(NS(=O)(=O)c3sc4ccc(Cl)cc4c3C)ccc2C1 (stereo unspecified) | 22 |  |  |  |  |  |  |  |
| CC1=C(C2CCCN(C)C2)c2cc(NS(=O)(=O)c3c(Cl)nc4sccn34)ccc2C1 (stereo unspecified) | 86 | 18 | > 10000 | 28 | 1210 |  |  |  |
| O=S(=O)(Nc1ccc2[nH]cc(C[C@H]3CCCN3)c2c1)c1ccc(C(F)(F)F)cc1 |  |  |  |  |  | 0.4 |  | EC50 [7]: 4.5 nM |
| O=S(=O)(Nc1ccc2[nH]cc(C[C@@H]3CCCN3)c2c1)c1ccc(C(F)(F)F)cc1 |  |  |  |  |  | 10 | 21.6 |  |
| CN(C)Cc1cn(S(=O)(=O)c2ccccc2)c2ccccc12 |  |  |  |  |  | 3 | 880 |  |
| Cc1cn(S(=O)(=O)c2ccc(N)cc2)c2ccccc12 |  |  |  |  |  |  | 320 |  |
| COc1cc2c(cc1NS(=O)(=O)c1c(Cl)nc3sccn13)C(C)=C(C)C2 | 84 | 64 | > 10000 | 10 | > 1000 |  |  | IC50 [9]: > 1000 nM; IC50 [10]: > 10000 nM; IC50 [11]: > 10000 nM; Emax [12]: 49% |
| CC1=CC(C)(C)c2ccc(NS(=O)(=O)c3c(Cl)nc4sccn34)cc21 | 75 | 80 | > 10000 | 92 | > 10000 |  |  | IC50 [9]: > 10000 nM; IC50 [13]: 2400 nM; IC50 [11]: > 10000 nM |
| Cc1c(S(=O)(=O)Nc2ccc3c(c2)C([C@H]2CCN(C)C2)=CC3)sc2ccc(Cl)cc12 | 57 |  |  |  |  |  |  |  |
